Ki data for 14 compounds are collected here from ChEMBL document CHEMBL3098014 (Bioorg Med Chem, 2014).

As a reminder, the pKi is the Ki on a negative log10 scale, so that one unit is a factor of ten. Read a low pKi as a large Ki.

Structures are written as SMILES. pKi: −log10 of the molar value.

The target of test [1] is Transporter (Rattus norvegicus, UniProt Q63380). The test is described as follows: Displacement of [3H]-dopamine from rat cerebral cortex NET after 7 mins. The format is tissue-based. For orientation: Displacement assays read how much labelled ligand stays bound in the presence of the test substance.
Test [2] addresses Sodium-dependent serotonin transporter (Rattus norvegicus, UniProt P31652). The test is described as follows: Displacement of [3H]5-HT from rat cerebral cortex SERT after 10 mins. The format is tissue-based. The procedure, abridged:
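Rat cerebral cortex tissue. Inhibition of [3H]5-HT (27.9 Ci/mmol) uptake, accumulation measured over 10 min. Drug stocks included an added 0.01% (w/v) BSA. Five or more triplicate concentrations bracketing the IC50, converted to Ki by Cheng-Prusoff. Mean ± SEM from three to eight independent experiments.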

The target of test [3] is Sodium-dependent dopamine transporter (Rattus norvegicus, UniProt P23977). The test is described as follows: Displacement of [3H]-dopamine from rat striatum DAT after 5 mins. The procedure, abridged: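 Uptake inhibition in rat striatal tissue: [3H]dopamine (45.0 Ci/mmol) accumulation measured over 5 min. Drug stocks contained an extra 0.01% (w/v) BSA. At least five concentrations, each in triplicate, spaced evenly around the IC50. IC50 converted to Ki via Cheng-Prusoff. Average ± SEM of three to eight independent experiments.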
Sodium-dependent dopamine transporter, sequence (P23977 whole entry): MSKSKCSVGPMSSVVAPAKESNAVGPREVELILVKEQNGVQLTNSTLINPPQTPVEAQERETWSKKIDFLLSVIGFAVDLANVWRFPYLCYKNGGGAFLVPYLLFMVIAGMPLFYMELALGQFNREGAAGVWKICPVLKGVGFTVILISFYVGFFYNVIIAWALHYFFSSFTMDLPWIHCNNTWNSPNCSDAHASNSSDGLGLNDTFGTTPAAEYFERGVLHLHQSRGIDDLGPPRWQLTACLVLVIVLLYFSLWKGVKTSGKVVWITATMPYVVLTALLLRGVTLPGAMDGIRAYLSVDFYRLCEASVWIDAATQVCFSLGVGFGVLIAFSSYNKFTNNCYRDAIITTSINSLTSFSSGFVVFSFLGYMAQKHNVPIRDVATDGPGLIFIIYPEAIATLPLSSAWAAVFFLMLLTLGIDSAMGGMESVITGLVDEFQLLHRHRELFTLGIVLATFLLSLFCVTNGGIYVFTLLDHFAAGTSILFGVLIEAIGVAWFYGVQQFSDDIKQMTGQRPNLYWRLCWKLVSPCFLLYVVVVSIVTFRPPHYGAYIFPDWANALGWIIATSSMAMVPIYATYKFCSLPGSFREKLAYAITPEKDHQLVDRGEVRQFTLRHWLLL

Transporter, sequence (Q63380 whole entry): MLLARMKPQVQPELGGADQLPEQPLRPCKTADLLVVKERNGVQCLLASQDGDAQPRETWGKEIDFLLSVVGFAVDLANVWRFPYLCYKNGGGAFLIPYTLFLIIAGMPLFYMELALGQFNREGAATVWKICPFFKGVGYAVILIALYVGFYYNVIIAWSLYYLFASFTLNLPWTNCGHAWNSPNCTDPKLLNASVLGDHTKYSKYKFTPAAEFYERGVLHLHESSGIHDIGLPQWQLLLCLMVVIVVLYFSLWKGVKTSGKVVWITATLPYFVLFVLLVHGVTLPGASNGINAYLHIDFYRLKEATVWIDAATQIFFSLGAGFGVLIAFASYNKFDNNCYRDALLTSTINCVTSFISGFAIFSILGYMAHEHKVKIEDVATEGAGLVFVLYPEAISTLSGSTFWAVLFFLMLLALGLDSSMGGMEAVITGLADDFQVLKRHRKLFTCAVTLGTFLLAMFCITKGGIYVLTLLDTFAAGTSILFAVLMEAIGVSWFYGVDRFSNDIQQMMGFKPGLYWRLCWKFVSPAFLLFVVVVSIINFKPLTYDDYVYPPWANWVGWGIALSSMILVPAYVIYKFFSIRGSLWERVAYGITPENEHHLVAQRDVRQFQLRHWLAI
Sodium-dependent serotonin transporter, sequence (P31652 whole entry): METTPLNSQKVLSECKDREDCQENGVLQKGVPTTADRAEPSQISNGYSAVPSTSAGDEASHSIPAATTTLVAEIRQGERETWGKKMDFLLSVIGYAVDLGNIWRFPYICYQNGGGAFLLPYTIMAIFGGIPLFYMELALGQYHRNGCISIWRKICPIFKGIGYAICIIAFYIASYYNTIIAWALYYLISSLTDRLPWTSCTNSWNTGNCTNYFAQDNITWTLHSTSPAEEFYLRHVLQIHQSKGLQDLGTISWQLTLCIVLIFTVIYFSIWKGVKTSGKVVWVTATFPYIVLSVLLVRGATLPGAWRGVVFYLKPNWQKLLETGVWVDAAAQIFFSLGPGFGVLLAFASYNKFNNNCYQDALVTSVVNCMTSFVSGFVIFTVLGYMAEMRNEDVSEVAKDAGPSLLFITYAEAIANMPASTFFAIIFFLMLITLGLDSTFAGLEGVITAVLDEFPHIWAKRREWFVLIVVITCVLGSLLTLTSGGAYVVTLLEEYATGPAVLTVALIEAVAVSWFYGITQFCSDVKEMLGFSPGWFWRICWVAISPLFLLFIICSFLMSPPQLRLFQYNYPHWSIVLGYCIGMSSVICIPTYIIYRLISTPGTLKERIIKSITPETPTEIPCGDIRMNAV

Take `Oc1ccc(CN[C@@H]2CO[C@H](C(c3ccccc3)c3ccccc3)C2)cc1`: the pKi in test [1] was 5.82; in test [2], 5.94; in test [3], 6.03.
In the same order, the values of `COc1ccc(CCN[C@@H]2CO[C@H](C(c3ccccc3)c3ccccc3)C2)cc1` are 6.70, 6.45 and 6.58.
The compound `Nc1ccc(CN[C@H]2CC[C@@H](C(c3ccccc3)c3ccccc3)OC2)cc1` had a pKi in test [1] of 7.90.
With `Oc1ccc(CN[C@@H]2CO[C@H](C(c3ccc(F)cc3)c3ccc(F)cc3)C[C@H]2O)cc1`, the pKi in test [1] was 8.38; in test [2], 7.23; in test [3], 7.42.
For `Oc1ccc(CN[C@H]2CC[C@@H](CC(c3ccccc3)c3ccccc3)OC2)cc1`, the pKi in test [1] was 6.74; in test [2] it was 6.46; in test [3], 6.61.
In the same order, the values of `Nc1ccc(CN[C@H]2CC[C@@H](C(c3ccc(F)cc3)c3ccc(F)cc3)OC2)cc1` are 8.08, 7.16 and 7.49.
In the same order, the values of `Fc1ccc(C(c2ccc(F)cc2)[C@@H]2CC[C@H](NCc3ccc4c(c3)CCO4)CO2)cc1` are 8.21, 8.52 and 7.95.
The corresponding values for `Fc1ccc(CCN[C@@H]2CO[C@H](C(c3ccccc3)c3ccccc3)C2)cc1` are 6.71, 5.87 and 6.23.
Take `Oc1ccc(CN[C@H]2CO[C@H](C(c3ccccc3)c3ccccc3)C2)cc1`: the pKi in test [1] is 6.01; in test [2], 6.39; in test [3], 5.43.
Turning to `Oc1ccc(CN[C@H]2CC[C@@H](Cc3ccccc3)OC2)cc1`, the figures for the pKi in test [1] and in test [2] were 6.62 and 5.60, respectively.
For the compound `Oc1ccc(CCN[C@@H]2CO[C@H](C(c3ccccc3)c3ccccc3)C2)cc1`, the pKi was 6.78 in test [1], 6.82 in test [2] and 6.59 in test [3].
On to `c1ccc(CCN[C@H]2CO[C@H](C(c3ccccc3)c3ccccc3)C2)cc1`, for which the negative logarithm of the Ki (pKi) is 6.13 in test [1], 6.07 in test [2] and 6.34 in test [3].
In the same order, the values of `c1ccc(CCN[C@@H]2CO[C@H](C(c3ccccc3)c3ccccc3)C2)cc1` are 6.37, 5.69 and 6.19.
In the case of `Oc1ccc(CN[C@H]2CC[C@@H](CCC(c3ccccc3)c3ccccc3)OC2)cc1`, the figures for the pKi in test [1], in test [2] and in test [3] were 7.42, 6.33 and 7.34, respectively.
